Results of several laboratories.

system	conditions	endpoint	result	Compound
male C57BL/6 mouse, serum	oral, 10 mg/kg	AUC	7.4 µM·h	CC(C)(O)c1cn(-c2ccc(-c3cc(F)c(CO)c(S(C)(=O)=O)c3)cc2F)c(C(C)(C)c2c(Cl)cccc2Cl)n1
male CD-1 mouse, plasma	intravenous, 3 mg/kg	AUC(0-t)	3840 ng·h/mL	Cc1ccc2cncc(N3CCc4c(cc(Cn5ccnc5)cc4-c4cn(C)nc4C(F)(F)F)C3=O)c2c1
male BALB/c mouse, plasma	intravenous, 15 mg/kg	AUC	30600 ng·h/mL	NC[C@@H]1O[C@H](O[C@H]2[C@@H](O)[C@H](O[C@@H]3[C@@H](O)[C@H](N)C[C@H](N)[C@H]3O[C@H]3O[C@H](CO)[C@@H](O)[C@H](O)[C@H]3N)O[C@@H]2CO)[C@H](N)[C@@H](O)[C@@H]1O
male C57BL/6 mouse, plasma	intraperitoneal, 30 mg/kg	AUC	3600 ng·h/mL	CNC(=O)[C@H](Cc1c[nH]cn1)NC(=O)CN(CCCc1ccccc1)CC(=O)O
male C57BL/6 mouse, plasma	intraperitoneal, 5 mg/kg, single dose	AUC(0-inf)	6180 ng·h/mL	CC(C)(C)c1ccc(O)c(CN(Cc2cc(C(C)(C)C)ccc2O)C2CCC(NC(N)=O)CC2)c1 (centres unmarked)
male C57BL/6 mouse, plasma	intraperitoneal, 30 mg/kg	AUC	200 ng·h/mL	COC(=O)CN(CCCc1ccccc1)CC(=O)N[C@@H](Cc1c[nH]cn1)c1nc(C)no1
male CD-1 mouse, plasma	oral, 150 mg/kg	AUC(0-inf)	527000 ng·h/mL	CCc1cc(C(=O)NC)c2nccc(N3CCc4c(cc(Cn5ccnc5)cc4-c4cn(C)nc4C(F)(F)F)C3=O)c2c1
male C57BL/6 mouse, serum	oral, 10 mg/kg	AUC	6.9 µM·h	CC(C)(O)c1cn(-c2ccc(-c3cc(F)c(CO)c(S(C)(=O)=O)c3)cc2)c(C(C)(C)c2cccc(F)c2Cl)n1
mouse, plasma	oral, 2 mg/kg	AUC	0.78 µM·h	CC1(C)c2nc(-c3ccc(F)cc3)c(Nc3ccc(F)cc3)n2CCN1C(=O)CN
male CD-1 mouse, plasma	intravenous, 3 mg/kg	AUC(0-inf)	1840 ng·h/mL	COc1ccc2nccc(N3CCc4c(cc(Cn5ccnc5)cc4-c4cn(C)nc4C(F)(F)F)C3=O)c2c1
female mouse, plasma	oral, 30 mg/kg, single dose	AUC(0-t)	179000 ng·h/mL	Cc1nc(-c2cnc(NC(C)C)n(C)c2=O)ccc1Oc1ccnc(-c2cnn(C)c2)c1
Swiss mouse, plasma	intraperitoneal, 3 mg/kg	AUC	1070 ng·h/mL	CCN1CCN(Cc2cc(NC(=O)c3ccc(C)c(-c4ccc5nc(NC(=O)C6CC6)cn5n4)c3)cc(C(F)(F)F)c2)CC1
male BALB/c mouse, plasma	intravenous, 5 mg/kg	AUC	76 µM·h	CC[C@H](C)[C@@H]1NC(=O)[C@@](C)(NC(=O)[C@H](CCCNC(=N)N)NC(=O)[C@H](CC(C)C)NC(=O)[C@@H](NC(=O)[C@H](CCC(N)=O)NC(=O)[C@H](CC(C)C)NC(C)=O)[C@@H](C)O)CCCC=CCCC[C@@](C)(C(=O)N[C@@H](CC(C)C)C(=O)N[C@@H](Cc2ccc3ccccc3c2)C(N)=O)NC(=O)[C@H](CCCNC(=N)N)NC(=O)[C@H](CCC(N)=O)NC1=O
CD-1 mouse, plasma	intravenous, 5 mg/kg	AUC	1450 ng·h/mL	OC[C@H]1O[C@@H](c2ccc(Cl)c(Cc3ccc(O[C@H]4CCOC4)cc3)c2)[C@H](O)[C@@H](O)[C@@H]1O
